Consider five compounds from ChEMBL document CHEMBL4130344, “Substituted arylsulphonamides as inhibitors of perforin-mediated lysis” (Eur J Med Chem, 2017).

A short description of the series: Metabolic stability in human liver microsomes assessed as parent compound remaining at 3 uM after 30 mins by LC-MS/MS method. The class given is ADME, microsome. Particulars: read-out: Stability. The method in brief: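 Compounds were tested as sodium salts. The read-out was the percentage of parent compound remaining after 30 min exposure to human microsomes.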
A general note: Microsomes from liver hold many membrane-bound enzymes, among them those of drug oxidation.
Turning to `CN1Cc2cc(-c3ccc(-c4cncc(NS(=O)(=O)c5c(F)cc(F)cc5F)c4)s3)ccc2C1=O`, the remaining at 0.5 h, 3 µM was 63%.

`CN1Cc2cc(-c3ccc(-c4cncc(NS(=O)(=O)c5cccc(C(F)(F)F)c5)c4)s3)ccc2C1=O`: the remaining at 0.5 h, 3 µM is 57%.

For `CN1Cc2cc(-c3ccc(-c4cncc(NS(=O)(=O)c5ccccc5C(F)(F)F)c4)s3)ccc2C1=O`, the remaining at 0.5 h, 3 µM was determined as 14%.

For `CN1Cc2cc(-c3ccc(-c4cncc(NS(=O)(=O)c5ccc([N+](=O)[O-])cc5)c4)s3)ccc2C1=O`, the remaining at 0.5 h, 3 µM was found to be 39%.

`CN1Cc2cc(-c3ccc(-c4cncc(NS(=O)(=O)c5ccc(C#N)cc5)c4)s3)ccc2C1=O`: the remaining at 0.5 h, 3 µM is 52%.
